Consider 10 compounds from ChEMBL document CHEMBL1781939, “Triterpene and sterol derivatives from the roots of Breynia fruticosa” (J Nat Prod, 2011).

pIC50: −log10 of the molar value. Bounds are passed on as bounds.

Common to all, as to assay type: functional, cell-based
One experiment deals with HL-60. The experiment can be described thus: Cytotoxicity against human HL60 cells after 48 hrs by MTT assay. Conditions: HL-60, 48 h. Put shortly: (§1)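 Cells grown in DMEM with 10% FBS, 5% CO2, 37 °C. Adherent lines plated and left to attach 12 h before dosing; suspension HL-60 plated immediately before dosing; starting density 1 × 10^5 cells/mL. Treated with 0.064, 0.32, 1.6, 8 and 40 μM in triplicate for 48 h; cisplatin as positive control. Viability by MTT; IC50 by Reed–Muench method.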
(Tetrazolium dyes change colour on reduction, which living cells bring about.)

The next experiment relates to SMMC-7721. The experiment can be described thus: Cytotoxicity against human SMMC7721 cells after 48 hrs by MTT assay. Conditions: SMMC-7721, 48 h. Put shortly: as §1
The subject of another experiment is A549. Kind of experiment: Cytotoxicity against human A549 cells after 48 hrs by MTT assay. Conditions: A549, 48 h. In short, it runs like this: as §1
The next experiment concerns MCF7. Kind of experiment: Cytotoxicity against human MCF7 cells after 48 hrs by MTT assay. Conditions: MCF7, 48 h. In short, it runs like this:
as §1

The next experiment concerns SW480. Kind of experiment: Cytotoxicity against human SW480 cells after 48 hrs by MTT assay. Conditions: SW480, 48 h. Put shortly:
as §1

By pIC50 is commonly meant the negative decadic logarithm of the IC50, by convention in mol/L. Low values mean a high IC50, high ones a low IC50. Take `C=C(C)[C@@H]1CC[C@]2(C(=O)O)CC[C@]34C(=O)O[C@]5(CC[C@@H]3[C@@H]12)[C@@]4(C)CC[C@]12O[C@]51[C@@H](C)CC2(C)C` [BREYNCEANOTHANOLIC ACID]: the pIC50 in the experiment with HL-60 was 4.99; with SMMC-7721, 4.84; in the experiment on A549, 4.84; with MCF7 it was 4.90; in the experiment with SW480, 4.70.

In the case of `C=C(C)[C@@H]1CC[C@]2(C(=O)O)CC[C@]3(C)[C@H](CC[C@@H]4[C@@]5(C)[C@H](C(=O)O)[C@H](O)C(C)(C)[C@@H]5CC[C@]43C)[C@@H]12` [EPICEANOTHIC ACID], the pIC50 in the experiment with HL-60, in the experiment with SMMC-7721, with A549, in the experiment on MCF7 and in the experiment with SW480 was less than 4.40 throughout.

On to `C=C(CC[C@@H](CO)[C@H]1CC[C@H]2C3=CC[C@H]4[C@H](C)[C@@H](O)[C@H](O)C[C@]4(C)[C@H]3CC[C@]12C)C(C)C` [FRUTICOSIDE A], for which the pIC50 with HL-60 is 5.52; with SMMC-7721, 4.73; in the experiment with A549 it was 4.80; in the experiment on MCF7, 4.81; with SW480, 4.74.

For the compound `C=C(CC[C@@H](C(=O)O)[C@H]1CC[C@H]2C3=CC[C@H]4[C@H](C)[C@@H](O)[C@H](O)C[C@]4(C)[C@H]3CC[C@]12C)C(C)C` [FRUTICOSIDE B], the pIC50 in the experiment with HL-60, in the experiment on SMMC-7721, with A549, in the experiment on MCF7 and in the experiment on SW480 was less than 4.40 throughout.

Take `C=C(CC[C@@H](C(=O)O)[C@H]1CC[C@H]2C3=CC[C@H]4[C@H](C)[C@@H](O[C@@H]5O[C@@H](C)[C@H](O)[C@@H](O)[C@@H]5O)[C@H](O)C[C@]4(C)[C@H]3CC[C@]12C)C(C)C` [FRUTICOSIDE C]: the pIC50 in the experiment with HL-60, with SMMC-7721, in the experiment with A549, in the experiment with MCF7 and with SW480 was less than 4.40 throughout.

`C=C(CC[C@@H](C(=O)O)[C@H]1CC[C@H]2C3=CC[C@H]4[C@H](C)[C@@H](O[C@@H]5O[C@@H](C)[C@H](O)[C@@H](O)[C@@H]5O)[C@H](OC(C)=O)C[C@]4(C)[C@H]3CC[C@]12C)C(C)C` [FRUTICOSIDE D]: the pIC50 in the experiment with HL-60, in the experiment on SMMC-7721, with A549, with MCF7 and in the experiment with SW480 was less than 4.40 throughout.

With `C=C(CC[C@@H](C(=O)O)[C@H]1CC[C@H]2C3=CC[C@H]4[C@H](C)[C@@H](O[C@@H]5O[C@@H](C)[C@H](O)[C@@H](O)[C@H]5O)[C@H](OC(C)=O)C[C@]4(C)[C@H]3CC[C@]12C)C(C)C` [FRUTICOSIDE E], the pIC50 in the experiment with HL-60, in the experiment with SMMC-7721, in the experiment with A549, with MCF7 and in the experiment with SW480 was less than 4.40 throughout.

In the case of `C=C(CC[C@@H](C(=O)S)[C@H]1CC[C@H]2C3=CC[C@H]4[C@H](C)[C@@H](O[C@@H]5O[C@@H](C)[C@H](O)[C@@H](O)[C@@H]5O)[C@H](OC(C)=O)C[C@]4(C)[C@H]3CC[C@]12C)C(C)C` [FRUTICOSIDE F], the pIC50 in the experiment with HL-60, with SMMC-7721, in the experiment with A549, in the experiment on MCF7 and with SW480 was less than 4.40 in each case.

As for `C/C=C(/CC[C@@H](C(=O)S)[C@H]1CC[C@H]2C3=CC[C@H]4[C@H](C)[C@@H](O[C@@H]5O[C@@H](C)[C@H](O)[C@@H](O)[C@@H]5O)CC[C@]4(C)[C@H]3CC[C@]12C)C(C)C` [FRUTICOSIDE G], the pIC50 in the experiment with HL-60, in the experiment with SMMC-7721, with A549, in the experiment with MCF7 and with SW480 was less than 4.40 throughout.

Turning to `C=C(C)[C@@H]1CC[C@]2(C(=O)O)CC[C@]3(C)[C@H](CC[C@@H]4[C@@]5(C)[C@H](C=O)[C@H](O)C(C)(C)[C@@H]5CC[C@]43C)[C@@H]12` [ZIZYBERANALIC ACID], the pIC50 in the experiment with HL-60, in the experiment on SMMC-7721, with A549, in the experiment on MCF7 and in the experiment with SW480 was less than 4.40 each time.
